Experiments:
[1] = Chemical stability of squaraine fluorophore in PBS; type: physicochemical; settings: pH 7.4, followed over 15 hours (Figure S11A)
Water solubility = type: physicochemical; settings: in water
[2] = Self-aggregation in water by absorption spectrum; type: physicochemical; settings: absorption spectrum in water (Figures S7, S10)
[3] = Histology staining of bone sections; parameters: species or system mouse
How it was run: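 Thin sections of mouse tibia were treated with a 5 μM probe solution for 30 minutes and then imaged by fluorescence microscopy. For the demineralized comparison, slices were pre-treated with EDTA before staining. A charge-balanced, net-neutral peptide probe served as the control stain.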

Asp-N = test: Proteolytic degradation by Asp-N endoproteinase, LCMS analysis; type: in vitro ADME; settings: SF8(DDDDG)2 vs linear azido-DDDDG, 2 hours
How it was run: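 The test compound and the linear pentapeptide comparator were each incubated separately at 10 μM with Asp-N, an endoproteinase that cleaves peptide bonds on the N-terminal side of aspartic acid residues.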

## (azido-RRRG)2 [SR(azido-RRRG)2]
[1]
  chemical stability, fluorescence profile of solution: almost completely bleached after a few hours
Water solubility
  water solubility: soluble
[2]
  self-aggregation: unaggregated

## (DDDDG)2 (bicyclic or more) [SF8(DDDDG)2]
[3]; bone slices demineralized with pre-treatment of EDTA (Figure S26)
  staining of demineralized bone slices: no staining
[3]; thin sections of mouse tibia bone, probe 5 μM, 30 minutes
  staining of bone histology slices: strongly stained the mineral segments
Asp-N
  factor by which proteolytic degradation of the peptide sequence was reduced: 3.8
Water solubility
  water solubility: high water-solubility
[2]
  self-aggregation: no molecular self-aggregation

## (azido-DDDDG)2 [SR(azido-DDDDG)2]
Water solubility
  water solubility: low solubility
[2]
  self-aggregation: formation of non-fluorescent H-aggregates

— article PMC7736561 (Angewandte Chemie (International ed. in English), 2020)
